Screening data from PubChem.
A selection: hits, their analogues and other compounds. The true share with any hit is near 2.2%.
Runt-SMMHC FRET – inhibitors of human RUNX1 Runt domain binding to CBFb-SMMHC; Q01196+Q13951; Cerulean-Runt/Venus-CBFb-SMMHC FRET ratio 530/480, 1 h; inhibition, % at 20 µM; 220,000 compounds, 0.74% hits;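 active = mean inhibition across duplicate retests at 20 µM reaching about 50%, limit read from the data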;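 note: 0% = DMSO wells and 100% = wells with excess untagged CBFb-SMMHC; inhibitors lower the FRET ratio by blocking Runt binding to CBFb-SMMHC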
Target sequence (Q01196 whole entry, looked up, the tested form may be a part): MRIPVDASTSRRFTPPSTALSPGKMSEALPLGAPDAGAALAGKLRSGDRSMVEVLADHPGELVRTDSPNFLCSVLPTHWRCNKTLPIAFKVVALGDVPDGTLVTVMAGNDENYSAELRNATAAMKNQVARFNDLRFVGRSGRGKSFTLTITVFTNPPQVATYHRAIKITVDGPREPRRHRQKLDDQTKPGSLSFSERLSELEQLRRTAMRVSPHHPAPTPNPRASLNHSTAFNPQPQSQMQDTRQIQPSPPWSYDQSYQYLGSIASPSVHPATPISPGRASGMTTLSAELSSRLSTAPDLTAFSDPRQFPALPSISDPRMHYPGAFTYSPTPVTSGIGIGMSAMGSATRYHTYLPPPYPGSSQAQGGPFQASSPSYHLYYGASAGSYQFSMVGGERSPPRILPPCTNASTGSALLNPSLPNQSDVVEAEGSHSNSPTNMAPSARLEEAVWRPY
Target sequence (Q13951 whole entry, looked up, the tested form may be a part): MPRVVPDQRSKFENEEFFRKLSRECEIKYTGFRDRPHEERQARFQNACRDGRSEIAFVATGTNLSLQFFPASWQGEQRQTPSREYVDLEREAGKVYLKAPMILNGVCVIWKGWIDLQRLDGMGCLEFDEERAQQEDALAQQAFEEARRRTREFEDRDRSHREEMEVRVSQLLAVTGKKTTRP
RanGTP-Impb inh – disruptors of Ran-importin-beta complex formation – biochemical, FRET, CFP-Ran, YFP-importin-beta, homogeneous, primary screen. cell-free CFP-Ran/YFP-importin-beta FRET ratio. inhibition, % (concentration not given with the values). 300,000 compounds, 1.1% hits. AID 2216;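 active = more than half of the replicate wells show a fall in the fluorescence ratio signal beyond about 16%, limit read from the data, passing the limit was not always enough; inconclusive = exactly half of the replicate wells pass the set limit; inactive = fewer than half of replicates pass the limit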;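 note: 0% = DMSO wells and 100% = Ran loaded with GDP instead of GTP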
14-3-3 Bad PPI – disrupts binding of bovine 14-3-3 zeta to phospho-Bad peptide; TR-FRET 14-3-3zeta/Dy647-pBad peptide displacement, 1 h; inhibition, % at 21.7 µM; 220,000 compounds, 0.71% hits; AID 781;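 active = inhibition above about 70%, limit read from the data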;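 note: 0% = full 14-3-3 plus peptide FRET controls and 100% = background without 14-3-3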
Hck Nef HTS – blocks Nef-activated human Hck kinase; P08631; Recombinant Hck-YEEI plus Nef, Z-Lyte FRET kinase assay; inhibition, % at 20 µM; 220,000 compounds, 0.68% hits;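 active = Hck-Nef kinase inhibition above about 50%, limit read from the data; inactive = inhibition below that limit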;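 note: 0% = DMSO with Hck plus Nef and 100% = Hck alone without Nef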
Tb hexokinase – blocks Trypanosoma brucei hexokinase 1 activity | recombinant TbHK1, G6PDH-coupled NADH A340 | inhibition, % at 10 µM | 220,000 compounds, 0.11% hits | AID 1430;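 active = inhibition of 50% or more in the single-dose primary screen; inactive = inhibition below 50%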
Runt-CBFb FRET – Runt domain-CBFb interaction inhibition | Q01196+Q13951 | Cerulean-Runt/Venus-CBFb FRET ratio 530/480, 1 h | inhibition, % at 20 µM | 220,000 compounds, 0.46% hits | AID 1496;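 active = inhibition over about 50% at 20 µM in the single-dose screen, limit read from the data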;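 note: 0% = DMSO wells and 100% = excess unlabeled CBFb competitor control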
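System: Cerulean-labeled Runt domain protein | Quantity: 100 nM of each labeled protein | Schedule: 1 h compound exposure, room temperature | Detection: Fluorescence energy transfer, 422 nm excitation, 530/480 nm emission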
G6PDH ctr – inhibits Leuconostoc G6PDH, counter-screen for TbHK1 inhibitors | shares compounds with Tb hexokinase | purified G6PDH, NADH absorbance, 1 h | inhibition, % at 10 µM | 210 compounds, 7% hits | AID 2516;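 active = at least 50% inhibition in the glucose-6-phosphate dehydrogenase coupled counterscreen; inconclusive = no clear call, values can overlap the other calls; inactive = inhibition below 50%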
TbHK1 rescreen – confirmation of Trypanosoma brucei hexokinase 1 inhibitors; AID 2560; shares compounds with Tb hexokinase; inhibition, % at 10 µM; 210 compounds, 10% hits; recombinant TbHK1, G6PDH-coupled NADH A340 absorbance;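 active = inhibition of at least 50% in both of the two screening runs; inconclusive = at least 50% in one run, below 50% in the other; inactive = inhibition below 50% in both runs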;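 note: 0% and 100% set by the maximum and minimum signal control wells on each plate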
RUNX1 CBFb TR – inhibitors of human RUNX1 Runt domain binding to CBFb; shares compounds with Runt-CBFb FRET; 480 compounds, 20% hits; inhibition, % at 20 µM; TR-FRET RUNX1 Runt domain-CBFb binding; AID 1502; in the data active = inhibition above about 40%
YIC FRET counter – counter-screen YIC FRET for RanGTP-importin-beta inhibitors | IC50, µM | shares compounds with RanGTP-Impb inh | AID 435026 | 1,000 compounds, 40% hits | Purified YIC probe, intramolecular FRET ratio YFP/CFP;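 active = fitted half-maximal inhibitory concentration no more than tenfold above the top dose tested; inconclusive = flat fit with 30 to 70% activity, or poor fit; inactive = half-maximal concentration beyond tenfold above the top dose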
Hck Nef conf – Hck-Nef kinase inhibition, confirmation; shares compounds with Hck Nef HTS; Recombinant Hck-YEEI:Nef, Z-Lyte FRET kinase assay; calls only at 10 µM; 1,300 compounds, 28% hits; AID 463188;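 active = average inhibition of at least 50%, with Z-scores no higher than 3 in both the phospho-tyrosine peptide and fluorescence counterscreens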
Starred values were filed as active, the others as inactive; i = inactive; ? = inconclusive; · = no result given; + = active, no number; [ ] = remark or other dose.

SMILES	Runt-SMMHC FRET	RanGTP-Impb inh	14-3-3 Bad PPI	Hck Nef HTS	Tb hexokinase	Runt-CBFb FRET	others
CC(C)[N+]12CCC(CC1)C(C(O)(c1ccccc1)c1ccccc1)C2 (stereo unspecified)	1	0	1	6	-7	-13
CCC1=CCN(CCc2c(C)[nH]c3ccccc23)CC1	·	4	·	·	·	·
N/C(=N\N=C/c1ccc(-c2ccc(O)c(C(=O)O)c2)o1)N[N+](=O)[O-]	31	-3	95*[fluorescence artefact?]	10	-17	46
CCCCn1c(NC(=O)c2ccc(Br)o2)c(C(=O)OCC)c2nc3ccccc3nc21	23	·	-11	-14	-4	1
Cc1nn(Cc2ccccc2)c(Cl)c1C(=O)OCC(=O)NCC1CCCO1 (stereo unspecified)	-1	3	10	25	3	1
COC1C(OC(=O)c2ccc(C)[nH]2)C(O)C(Oc2ccc3c(O)c(NC(=O)c4ccc(O)c(CC=C(C)C)c4)c(=O)oc3c2Cl)OC1(C)C (stereo unspecified)	-10	·	4	55*	-6	-1	Hck Nef conf=i
CCCCCn1c(=O)c(C(=O)Nc2ccccc2)c(O)c2ccccc21	·	4	·	·	·	·
Nc1c(C(=O)NCCN2CCOCC2)c2nc3ccccc3nc2n1Cc1ccccc1	81*	63*	3	95*	-29	78*
FC(F)(F)c1ccccc1CN1CCN(Cc2ccccc2)CC1	0	3	74*	4	1	1
Cc1ccc(N=C(/N=C(\N)N[N+](=O)[O-])Nc2ccc(C)cc2)cc1	·	1	·	·	·	·
O=C1NC(=O)C(=Cc2ccc(-c3ccccc3[N+](=O)[O-])o2)C(=O)N1	27	0	10	76*	-30	20	Hck Nef conf=+
CCOC(=O)N(c1ccccc1)P1(=S)OCC(C)O1 (stereo unspecified)	3	-2	-12	4	53*	-1	G6PDH ctr=-12;TbHK1 rescreen=12
CCOC(=O)N(c1ccccc1)P1(=S)OCCO1	3	-6	-4	1	14	6
O=C(COc1ccc2ccc(=O)oc2c1)N1CCC(C(=O)O)(c2ccccc2)CC1	·	-3	·	·	·	·
CC1(C)CN(S(=O)(=O)OCC(Cl)(Cl)Cl)C(=O)N1	·	6	·	·	·	·
CC1=C2[C@@H]3OC(=O)[C@H](C)C3CC[C@@]2(C)C=CC1=O (stereo partly specified)	·	4	·	·	·	·
CN(C)CC1CCCCC1OC(=O)Cc1ccc(Cl)c([N+](=O)[O-])c1 (stereo unspecified)	·	0	·	·	·	·
Cc1ccc(C2(O)CC(C)N(C)CC2C)cc1 (stereo unspecified)	2	-2	-11	6	53*	-3	G6PDH ctr=-3;TbHK1 rescreen=0
COc1ccc(OC)c(-n2c(O)c(C=NCc3ccc4c(c3)OCO4)c(=O)[nH]c2=O)c1	-2	-1	1	4	55*	-3	G6PDH ctr=-2;TbHK1 rescreen=5
Nc1c(C(=O)NCCc2ccccc2)c2nc3ccccc3nc2n1CCN1CCOCC1	91*	78*	76*[fluorescence artefact?]	53*	-15	58*	RUNX1 CBFb TR=23;Hck Nef conf=i
COCCCn1c(N)c(C(=O)NCc2ccco2)c2nc3ccccc3nc21	81*	58*	8	43	-22	60*	RUNX1 CBFb TR=34
O=C1NC(=O)C(=Cc2csc3ccccc23)C(=O)N1	21	-2	7	-17	2	30
CN(C)CP(=O)(O)CN(C)C=O	-3	0	91*	4	51*	-2	G6PDH ctr=-6;TbHK1 rescreen=3
CCC(C)OC(=O)c1c(N)n(Cc2cccs2)c2nc3ccccc3nc12 (stereo unspecified)	94*	12	1	7	-3	53*	RUNX1 CBFb TR=29
COCCOC(=O)C1=C(C)OC(N)=C(C(=O)OC)C12C(=O)Nc1ccccc12 (stereo unspecified)	2	16*	2	0	-2	-1	YIC FRET counter=>50
SMILES	Runt-SMMHC FRET	RanGTP-Impb inh	14-3-3 Bad PPI	Hck Nef HTS	Tb hexokinase	Runt-CBFb FRET	others
COCCNC(=O)c1c(NC(=O)c2ccco2)n(Cc2ccccc2)c2nc3ccccc3nc12	98*	31*	1	8	-16	33	YIC FRET counter=0.93*
N#Cc1ccccc1NC(=O)CN1CC=C(c2ccccc2)CC1	-1	2	-14	55*	6	-3	Hck Nef conf=i
Nc1c(C(=O)NCCN2CCOCC2)c2nc3ccccc3nc2n1Cc1ccco1	·	64*	-5	58*	-13	72*	Hck Nef conf=i
CCOC(=O)c1c(/N=C/C2C(=O)NC(=S)NC2=O)sc(C)c1C	16	?	42	12	-5	23
O=[N+]([O-])NC1=NCCN1Cc1ccc(Cl)nc1	·	0	·	·	·	·
OC(CNC1CCCCCCC1)c1ccccc1 (stereo unspecified)	-3	0	8	-6	-2	-2
CCCCCCCCN=Cc1c(O)[nH]c(=O)[nH]c1=O	-5	0	-1	2	-7	1
CCOc1ccccc1CN1C2CCC1CC(c1ccc(C)cc1)C2 (stereo unspecified)	·	-1	·	·	·	·
CC1CCN(c2cc(Br)c([N+](=O)[O-])cc2F)CC1	2	-6	-1	22	-10	2
O=C1NC(=O)N(Cc2ccccc2)C(=O)/C1=C\N1CCCc2ccccc21	48	27*	-3	0	13	37	YIC FRET counter=>50
C=CCn1c(O)c(C(CC)=NCCc2ccccc2)c(=O)[nH]c1=O	0	0	-5	-19	-5	-1
NC(=S)/N=C/c1c(O)[nH]c(=O)[nH]c1=O	3	4	-3	63*	2	4	Hck Nef conf=i
CCCCn1c(NS(=O)(=O)c2ccccc2)c(C(=O)OCC)c2nc3ccccc3nc21	9	85*	8	14	27	3
O=C(O)c1ccccc1-c1ccc(C=C2C(=O)N(c3ccccc3)C(=S)N(c3ccccc3)C2=O)o1	·	2	·	·	·	·
